# Screens deposited in PubChem by several laboratories.
# Bim-Bcl-2 – inhibitors of Bim-Bcl-2 interaction, human; P10415; AID 950; Bead-based flow cytometry, Bim peptide-Bcl-2 binding; inhibition, % at 10 µM; hit rate 0.06% among 190,000; in the data active = inhibition above about 40%;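 note: 0% = no compound wells with probe peptide and 100% = reference peptide inhibitor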
# Target sequence (P10415 whole entry, looked up): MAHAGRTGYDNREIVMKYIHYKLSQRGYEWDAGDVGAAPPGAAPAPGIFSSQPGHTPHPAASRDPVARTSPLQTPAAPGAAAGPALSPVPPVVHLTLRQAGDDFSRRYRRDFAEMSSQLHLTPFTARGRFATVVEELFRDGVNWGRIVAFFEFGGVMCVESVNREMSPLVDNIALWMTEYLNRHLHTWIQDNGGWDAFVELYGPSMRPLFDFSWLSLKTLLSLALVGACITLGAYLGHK
# Bim-Bcl-W – inhibitors of Bim-Bcl-W interaction, human | Q92843 | bead-based flow cytometry, Bim peptide-Bcl-W binding | inhibition, % at 10 µM | hit rate 0.02% among 190,000;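 note: 0% = bound tracer without compound and 100% = peptide blocker; higher means less fluorescent Bim peptide bound to Bcl-W beads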
# Rad51 HR inh – Rad51 (human) homologous recombination inhibition; Q06609; hRad51 DNA strand exchange, fluorescence dequenching; inhibition, % at 10 µM; hit rate 0.085% among 200,000; AID 1385;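 active = inhibition above 40% at the single screening dose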;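 note: 0% = DMSO control wells and 100% = blanks with heterologous ssDNA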
#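 Assay system: Human Rad51 nucleoprotein filaments preassembled on unlabelled ssDNA | Reagent: Donor/quencher-labelled 47-bp dsDNA substrate | Doses: One concentration, 10 µM final | Times: 37 °C 15-min filament assembly, 30-min compound preincubation, 15-min exchange | Technique: Fluorescein emission 520 nm, excitation 485 nm | Benchmarks: Plate control and blank wells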
# Bcl-XL Bim block – human Bim-Bcl-XL interaction inhibition. AID 1007. hit rate 0.04% among 190,000. Bim peptide-Bcl-XL binding, bead flow cytometry, fluorescence. inhibition, % at 10 µM
# Bfl-1 Bim block – inhibitors of Bim-Bfl-1 interaction, human. Q16548. Bead-based flow cytometry, Bim-Bfl-1 binding inhibition. inhibition, % at 10 µM. hit rate 0.12% among 190,000. AID 1008;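 note: 0% = wells without compound plus tracer and 100% = blocker peptide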
# Bim-Bcl-B – human Bim-Bcl-B interaction inhibition. bead-based flow cytometry, Bim peptide-Bcl-B binding. inhibition, % at 10 µM. hit rate 0.073% among 190,000. AID 951;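 note: 0% = tracer peptide without compound and 100% = reference inhibitor peptide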
# Target sequence (Q9HD36 whole entry, looked up): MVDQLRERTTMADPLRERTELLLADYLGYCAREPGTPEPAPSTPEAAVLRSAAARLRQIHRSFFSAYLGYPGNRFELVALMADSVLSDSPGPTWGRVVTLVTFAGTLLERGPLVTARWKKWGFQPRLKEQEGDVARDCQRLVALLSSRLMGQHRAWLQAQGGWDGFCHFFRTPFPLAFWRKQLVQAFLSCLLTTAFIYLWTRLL
# Numbers without * were called inactive; i = inactive; x = no result shown. Only some compounds are listed: those with a hit (about 0.23% of all), similar ones and a draw of the others. Cut-off read from the data, not from the text of the source, unless noted: active = inhibition above about 40%.
SMILES,Bim-Bcl-2,Bim-Bcl-W,Rad51 HR inh,Bcl-XL Bim block,Bfl-1 Bim block,Bim-Bcl-B
O=C(Nc1ccc(N2CCOCC2)cc1)Nc1ccc2nc(-c3ccco3)c(-c3ccco3)nc2c1,5,14,1,6,29,0
Cc1cccc(C)c1NC(=O)CCCSc1nnc(N)s1,-3,-2,-9,-4,-6,-8
Cc1nn(C)c(Cl)c1C(=O)NC(C(=O)O)c1ccccc1 (stereo unspecified),0,-2,x,-2,-9,-2
NC(=O)c1ccccc1NC(=O)/C=C/c1ccccc1,-7,-5,-1,-12,-14,-14
O=C(N/N=C/c1ccc(O)c(O)c1O)/C(=C/c1ccc([N+](=O)[O-])cc1)NC(=O)c1ccccc1,21,27,3,5,41*,9
O=C(Nc1nnc(C2CC2)s1)C1Cc2ccccc2CN1S(=O)(=O)c1ccccc1F (stereo unspecified),77*,9,-2,13,x,x
CC1Cc2ccccc2N1C(=O)c1ccc(N2CCCC2)c([N+](=O)[O-])c1 (stereo unspecified),56*,13,9,8,14,72*
COC(=O)c1ccc(/C=N/NC(=O)CC(=O)NCc2cccnc2)cc1,54*,5,-1,3,32,51*
C#CCNC(=O)C1=C[C@H](c2ccc3c(c2)OCO3)[C@@H](CCCO)[C@H](OCC)O1,-5,0,7,0,-6,-2
O=C(Nc1cccc(Cl)c1)Nc1ccc(Cl)cn1,77*,18,-8,30,51*,72*
O=C1c2ccccc2-c2onc3ccc(N4CCCC4)c1c23,46*,63*,i,63*,42*,30
C#CCOCCOCCOCCNc1nc(N2CCN(C(=O)[C@H]([C@@H](C)CC)n3cc([C@@H](N)CC(C)C)nn3)CC2)nc(N2CCN(C(=O)[C@H](Cc3cc4ccccc4[nH]3)n3cc([C@@H](N)Cc4ccc(O)cc4)nn3)CC2)n1,80*,-5,x,0,57*,71*
O=C1C(Cl)=C(N2CCCCC2)C(=O)C(Cl)=C1c1cnc(N2CCCCC2)s1,69*,85*,-4,49*,91*,52*
CCOc1ccc(C(=O)NC(=S)NC2CCCC2)cc1[N+](=O)[O-],-6,-6,-5,-8,-18,-7
CCC(C)Sc1nc2c(c(=O)[nH]1)C(c1cccs1)C1=C(CCCC1=O)N2 (stereo unspecified),2,5,-11,1,0,1
COc1c(Cl)cnn(-c2ccc(Cl)c(Cl)c2)c1=O,-3,-2,3,-4,-3,-2
O=C(NCc1cccs1)c1nc(-c2cccs2)no1,-1,1,41*,1,-4,-1
O=C(O)CC12CC3CC(C1)CC(n1ncc(NCc4ccc5c(c4)OCO5)c(Cl)c1=O)(C3)C2,-1,1,20,-1,0,0
Cc1cc(C)c2c(c1)[C@@H]1C=CC[C@@H]1[C@H](c1ccc(S(=O)(=O)N3CCOCC3)cc1)N2,21,25,x,10,53*,6
CN(C)c1ncc(C2=C(Cl)C(=O)C(N3CCCC3)=C(Cl)C2=O)s1,70*,83*,-9,48*,92*,46*
O=c1[nH]c(=O)c2nnc(N/N=C\c3ccc(O)cc3)nc2[nH]1,13,28,6,44*,6,25
CCN(CC(=O)NCCc1ccc(F)cc1)Cc1nc2ccccc2c(=O)[nH]1,x,x,46*,x,x,x
CC(C)c1ccc(NC(=O)C(c2ccccc2)N(C)C(=O)CCc2c[nH]c3ccccc23)cc1 (stereo unspecified),x,x,3,x,x,x
O=C(OCc1nc2ccccc2[nH]1)C12CC3CC(CC(C3)C1)C2,12,0,-2,0,6,42*
O=C(Nc1sc2c(c1C(=O)N1CCOCC1)CCCCC2)c1cccnc1,-5,-1,-4,0,-3,-4
SMILES,Bim-Bcl-2,Bim-Bcl-W,Rad51 HR inh,Bcl-XL Bim block,Bfl-1 Bim block,Bim-Bcl-B
O=c1[nH]c(=O)c2nnc(N/N=C/c3ccccc3F)nc2[nH]1,x,x,-1,x,x,x
O=C(O)CC/C(=N/NC(=O)CNC(=O)C(c1ccccc1)c1ccccc1)c1ccccc1,x,x,-7,x,x,x
CC(C)(CN1CCc2ccccc2C1)NS(=O)(=O)c1ccc(Cl)cc1,x,x,6,x,x,x
O=c1nc2c(O)cccn2c2c1c(=O)[nH]c1ccccc12,24,32,-38,47*,36,4
OCCCNC(=S)Nc1ccc2nc(-c3ccccn3)c(-c3ccccn3)nc2c1,-1,5,-3,-14,-8,-10
COCCn1c(=NC(=O)CSC(C)=O)sc2cc(F)ccc21,-4,0,83*,-2,-8,-3
Cn1ccnc1Sc1nnnn1-c1ccccc1,2,-3,-4,-7,2,0
CN(C)/C=C1\NC(=S)N(c2ccccc2)C1=O,-1,0,-20,-3,-1,-13
Cc1cc(C)c(S(=O)(=O)/N=C2/C=C(SCC(=O)O)C(=O)c3ccccc32)cc1C,12,18,-47,0,56*,-12
CCCS(=O)(=O)N1CCCC(C(=O)N2CCN(C(=O)OCC)CC2)C1 (stereo unspecified),-1,-2,69*,1,5,0
C=CC[N+]1(CC(=O)NCc2ccc(NC(C)=O)cc2)CCOCC1,x,x,-14,x,x,x
Cc1noc(C)c1COc1ccc(C(=O)Nc2cccnc2)cc1,15,20,2,19,1,43*
COc1ccc(CCNC(=O)c2cc(-c3ccncc3)nc3c(Cl)cccc23)cc1OC,0,1,1,-1,-3,0
CC1Nc2ccccc2C(=O)N1NS(=O)(=O)c1ccccc1 (stereo unspecified),29,28,5,42*,43*,25
O=C(N/N=C/c1ccc(-c2ccccc2[N+](=O)[O-])o1)c1cncc(Br)c1,18,32,-16,48*,28,24
CC(=O)c1cnc(N(C)C)s1,7,2,4,0,3,3
Cn1cc(C[C@H](NC(=O)OC(C)(C)C)C(=O)N[C@H](CO)Cc2ccccc2)c2ccccc21,x,x,-3,x,x,x
CCOc1ccc(NC(=O)NC23CC4CC(CC(C4)C2)C3)cc1,-9,-1,8,2,-6,-4
N#CCC(=O)NNC(=S)Nc1ccccc1C(F)(F)F,1,0,41*,0,-1,1
COC(=O)Cc1ccc(NC(=S)N2CCN(c3ccc(OC)cc3)CC2)cc1,7,8,2,5,13,7
C#CCOCCOCCOCCNc1nc(N2CCN(C(=O)C(Cc3ccc(O)cc3)n3cc(C(N)CC(C)C)nn3)CC2)nc(N2CCN(C(=O)C(Cc3cc4ccccc4[nH]3)n3cc(C(N)C(C)CC)nn3)CC2)n1 (stereo unspecified),-1,-1,x,-2,-5,-7
COc1ccc(CCNC(=O)c2cc(-c3ccccn3)nc3c(Cl)cccc23)cc1OC,41*,16,4,56*,1,53*
Cc1cc(NC(=O)CCCC(=O)NCc2ccccc2)no1,51*,0,-72,1,27,43*
CC1CCN(CCCn2c(SCC(=O)Nc3ccccc3Cl)nc3ccccc3c2=O)CC1,-1,-1,1,-1,0,-1
O=[N+]([O-])c1ccc2ccn(C3OCC(O)C(O)C3O)c2c1 (stereo unspecified),-2,-5,1,-5,-13,-8
